Molecules are shown by their SMILES. Where “and” joins values, the source holds several entries; their conditions need not be identical. Identical values can stand only once.

The target in assay [1] is T1, Rho-MatB (Rhodopseudomonas palustris, UniProt Q6ND88, C106A/K488A/Q457C/R286C).
T1 sequence (Q6ND88 1-503 C106A/R286C/Q457C/K488A): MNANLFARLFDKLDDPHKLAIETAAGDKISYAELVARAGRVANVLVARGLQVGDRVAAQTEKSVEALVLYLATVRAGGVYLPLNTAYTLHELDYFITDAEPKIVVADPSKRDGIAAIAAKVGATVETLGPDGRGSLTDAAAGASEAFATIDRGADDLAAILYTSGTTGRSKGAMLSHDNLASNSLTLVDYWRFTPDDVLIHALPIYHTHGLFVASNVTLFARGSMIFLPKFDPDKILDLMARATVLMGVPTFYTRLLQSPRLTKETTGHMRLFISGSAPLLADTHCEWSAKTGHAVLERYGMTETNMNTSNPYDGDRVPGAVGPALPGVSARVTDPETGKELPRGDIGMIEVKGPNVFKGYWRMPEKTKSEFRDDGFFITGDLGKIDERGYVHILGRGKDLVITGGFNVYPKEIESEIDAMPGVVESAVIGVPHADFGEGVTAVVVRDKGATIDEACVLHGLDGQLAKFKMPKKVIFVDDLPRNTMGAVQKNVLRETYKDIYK
The experiment in a line: ATP titration of Rho-MatB in the presence of other nucleotides. The assay is classed as binding. To be noted: for fluorescence ratio of ATP titration: 1 μM Rho-MatB titrated with ATP in presence of 100 μM of the named nucleotide. The gist of the method: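 ATP was titrated into 1 μM labelled sensor, alone or with 100 μM ADP, dATP, ATPγS or AMP-PNP. Buffer was Hepes pH 7.0 / NaCl / MgCl2 / BSA, with excitation at 553 nm and emission at 571 nm. Dilution-corrected data were fitted to a quadratic binding equation to give the apparent Kd for ATP and the fluorescence ratio.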

Assay [2] has as its target T1, Rho-MatB. Description: Fluorescence of Rho-MatB with various ligands. It is filed as binding. To be noted: in words.
Assay [3] addresses pyruvate kinase (Oryctolagus cuniculus, UniProt P11974). The experiment in a line: Steady-state ATP production by pyruvate kinase monitored by Rho-MatB. The assay is classed as biochemical, rabbit.
Assay [4] concerns the target T1, Rho-MatB. Description: Fluorescence titration of nucleotides to Rho-MatB. The assay is classed as binding.
The target of assay [5] is RpMatB K488A. To be noted: read-out: Kd for ATP; unlabeled RpMatB K488A; cited from earlier work.
Assay [6] relates to ATeam. To be noted: ATeam biosensor; cited from earlier work.
Assay [7] addresses T1, Rho-MatB. Description: Stopped-flow association and dissociation kinetics of Rho-MatB and ATP. It is filed as binding. To be noted: 25 °C. In a few lines: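 Stopped-flow fluorescence at 25 °C in Hepes pH 7.0, NaCl, MgCl2, BSA buffer. In one format, a range of sensor concentrations in 10-fold excess over ATP gave single-exponential traces, with at least three traces averaged at 1.3 and 2.5 μM. In the other, 0.25 μM sensor was mixed with excess ATP, giving biphasic traces. kobs (fast phase) was plotted against the excess reactant; linear-regression slope gave association and intercept gave dissociation.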

The mark [8] stands for this setting: 0.25 μM Rho-MatB, ATP in large excess.
Setting [9] is: Rho-MatB in 10-fold excess over ATP.

Sequence of pyruvate kinase (P11974 whole entry): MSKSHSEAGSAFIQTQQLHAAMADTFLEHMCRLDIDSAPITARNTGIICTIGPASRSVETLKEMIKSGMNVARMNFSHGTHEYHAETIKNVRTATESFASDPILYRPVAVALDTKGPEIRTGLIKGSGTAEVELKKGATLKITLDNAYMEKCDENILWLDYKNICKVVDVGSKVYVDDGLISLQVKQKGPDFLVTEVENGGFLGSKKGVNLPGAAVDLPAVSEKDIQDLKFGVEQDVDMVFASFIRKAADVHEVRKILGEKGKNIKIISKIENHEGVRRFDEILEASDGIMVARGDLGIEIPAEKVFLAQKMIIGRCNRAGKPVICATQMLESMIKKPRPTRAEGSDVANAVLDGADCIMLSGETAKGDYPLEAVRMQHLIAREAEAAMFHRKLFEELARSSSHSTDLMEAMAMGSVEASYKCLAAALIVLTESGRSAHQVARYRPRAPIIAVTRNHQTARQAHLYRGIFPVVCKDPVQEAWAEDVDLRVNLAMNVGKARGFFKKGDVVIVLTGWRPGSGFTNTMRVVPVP

In the case of `Nc1ncnc2c1ncn2[C@@H]1O[C@H](COP(=O)(O)OP(=O)(O)O)[C@@H](O)[C@H]1O` [ADP], the “fluorescence ratio of ATP titration” value in assay [1] was 3.0.

Take `Nc1ncnc2c1ncn2[C@@H]1O[C@H](COP(=O)(O)OP(=O)(O)NP(=O)(O)O)[C@@H](O)[C@H]1O` [AMP-PNP, adenosine 5′-(β,γ-imido)triphosphate]: the “fluorescence ratio of ATP titration” value in assay [1] is recorded as 2.4.

For the compound `O=C(O)CC(=O)O` [malonate], in assay [2], the “effect on the MgATP-induced fluorescence increase” value is listed as “did not inhibit” and the “effect on the fluorescence of Rho-MatB” value is on record as “no effect”.

For `C=C(OP(=O)(O)O)C(=O)O` [phosphoenolpyruvate], the average specific activity in assay [3] was 0.76 μM s^–1 U^–1 mL and 0.76 ± 0.02 μM s^–1 U^–1 mL. Besides, in assay [3] (n = 5), the “average Vmax” value is reported as 0.0190 ± 0.0004 μM s^–1.

Consider `Nc1ncnc2c1ncn2[C@@H]1O[C@H](CO[P@](=O)(O)O[P@](=O)(O)O[P@@](=O)(O)S)[C@@H](O)[C@H]1O` [ATPγS, adenosine 5′-(γ-thio)triphosphate], for which the “fluorescence ratio of ATP titration” value in assay [1] is recorded as 1.9. Besides, the “increase of apparent Kd for ATP” value in assay [1] (fixed concentration of the named nucleotide) was around 5 fold. The Kd (usually the free concentration of one partner at which half of the binding sites on the other are occupied at equilibrium, for simple one-to-one binding) in assay [4] is 16.2 ± 0.8 µM.

For the compound `Nc1ncnc2c1ncn2[C@@H]1O[C@H](COP(=O)(O)O)[C@@H](O)[C@H]1O` [AMP], the “effect on the fluorescence of Rho-MatB” value in assay [2] is “did not significantly affect the fluorescence”.

Take `Nc1ncnc2c1ncn2[C@@H]1O[C@H](COP(=O)(O)OP(=O)(O)OP(=O)(O)O)[C@@H](O)[C@H]1O` [ATP]: the Kd in assay [5] was 0.31 µM. In addition, the “higher affinity for ATP than ADP” value in assay [6] is listed as 30 fold. Also, in assay [7] (setting [8]), the “association rate constant (fast phase)” value is 1.83 ± 0.02 μM^–1 s^–1 and 1.8 μM^–1 s^–1; the “intercept (dissociation rate constant, fast phase)” value is 8.15 ± 0.17 s^–1 and 8.2 s^–1. For the same compound, in assay [7] (setting [9]), the association rate constant is 0.72 μM^–1 s^–1; the “intercept (dissociation rate constant)” value is 8.0 s^–1 and 7.95 ± 0.18 s^–1. In assay [4] (Rho-MatB), the “higher affinity for ATP than ADP” value amounted to 67 fold. In assay [4] (excitation 553 nm, emission 575 nm, 1 μM Rho-MatB), the “increase in fluorescence intensity on ATP binding” value is given as 3.7 fold.

Take `Nc1nc2c(ncn2[C@@H]2O[C@H](COP(=O)(O)OP(=O)(O)O)[C@@H](O)[C@H]2O)c(=O)[nH]1` [GDP]: the “effect on the fluorescence of Rho-MatB” value in assay [2] is “did not significantly affect the fluorescence”.

In the case of `Nc1ncnc2c1ncn2[C@H]1C[C@H](O)[C@@H](COP(=O)(O)OP(=O)(O)OP(=O)(O)O)O1` [dATP], in assay [1], the “fluorescence ratio of ATP titration” value is 2.3.

For the compound `CC(C)(COP(=O)(O)OP(=O)(O)OC[C@H]1O[C@@H](n2cnc3c(N)ncnc32)[C@H](O)[C@@H]1OP(=O)(O)O)[C@@H](O)C(=O)NCCC(=O)NCCS` [coenzyme A], in assay [2], the “effect on the MgATP-induced fluorescence increase” value is “did not inhibit” and the “effect on the fluorescence of Rho-MatB” value is given as “no effect”.

Regarding `Nc1nc2c(ncn2[C@@H]2O[C@H](COP(=O)(O)OP(=O)(O)OP(=O)(O)O)[C@@H](O)[C@H]2O)c(=O)[nH]1` [GTP], the “effect on the fluorescence of Rho-MatB” value in assay [2] is on record as “did not significantly affect the fluorescence”.

The record behind these values is PMC4655421 (ACS Chemical Biology, 2015).
